Measurements as given in EPA's CvTdb concentration-time database.

How the values were obtained:
[1] = test system: Hamster; test: concentration in plasma after dosing; details: dosed: 2,4-Dichlorophenoxyacetic acid, 8.0 mg/kg, oral, Male, Syrian Golden
Summary of the method: (§1)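 Concentration-versus-time or amount-versus-time points were compiled from published in vivo toxicokinetic studies and from two structured collections. The studies were found by PubMed searching, classifier screening and manual review. Points were mostly digitised from plot screenshots with WebPlotDigitizer, otherwise copied from tables, and kept in the reported units. Dose, route, subject details and medium were curated by hand from each paper, and sampling and analytical methods follow each source and were often unreported.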

[2] = test system: Hamster; test: concentration in plasma after dosing; details: dosed: 2,4-Dichlorophenoxyacetic acid, 40 mg/kg, oral, Male, Syrian Golden
Summary of the method: as §1

[3] = test system: Hamster; test: concentration in plasma after dosing; details: dosed: 2,4-Dichlorophenoxyacetic acid, 2.0 mg/kg, oral, Male, Syrian Golden
Summary of the method: as §1

[4] = test system: Mouse; test: concentration in plasma after dosing; details: 2.5 min; dosed: 2,4-Dichlorophenoxyacetic acid; 1.0 mg/kg; oral; Male; B6C3F1
[5] = test system: Rat; test: concentration in plasma after dosing; details: dosed: 2-Hydroxy-4-methoxybenzophenone, 250 mg/kg, oral, Female, F344
[6] = test system: Mouse; test: concentration in plasma after dosing; details: 2 h; dosed: 2-Hydroxy-4-methoxybenzophenone; 50 mg/kg; iv; Female; B6C3F1
[7] = test system: Mouse; test: concentration in plasma after dosing; details: 3 h; dosed: 2-Hydroxy-4-methoxybenzophenone; 50 mg/kg; iv; Male; B6C3F1
[8] = test system: Rat; test: concentration in plasma after dosing; details: dosed: 2-Hydroxy-4-methoxybenzophenone, 250 mg/kg, oral, Male, F344
[9] = test system: Rat; test: concentration in plasma after dosing; details: dosed: 2-Hydroxy-4-methoxybenzophenone, 100 mg/kg, oral, Female, F344
[10] = test system: Rat; test: concentration in plasma after dosing; details: dosed: Methyleugenol, 37 mg/kg, iv, Male, F344
[11] = test system: Rat; test: concentration in plasma after dosing; details: dosed: Perfluorohexane-1-sulphonic acid – potassium salt, 4 mg/kg, oral, Male, F344
[12] = test system: Rat; test: concentration in brain after dosing; details: 12 h; dosed: Perfluorohexane-1-sulphonic acid – potassium salt; 16 mg/kg; oral; Female; Harlan Sprague Dawley
[13] = test system: Rat; test: concentration in liver after dosing; details: 48 h; dosed: Perfluorohexane-1-sulphonic acid – potassium salt; 16 mg/kg; oral; Female; Harlan Sprague Dawley
[14] = test system: Rat; test: concentration in liver after dosing; details: 1200 h; dosed: Perfluorohexane-1-sulphonic acid – potassium salt; 16 mg/kg; oral; Male; Harlan Sprague Dawley
[15] = test system: Rat; test: concentration in plasma after dosing; details: 0.5 h; dosed: Primidone; 130 mg/kg; oral; Male; Harlan Sprague Dawley
[16] = test system: Rat; test: concentration in plasma after dosing; details: 9 h; dosed: Primidone; 130 mg/kg; oral; Female; F344
[17] = test system: Rat; test: concentration in plasma after dosing; details: 22 h; dosed: Primidone; 130 mg/kg; oral; Female; F344
[18] = test system: Rat; test: concentration in plasma after dosing; details: 20 min; dosed: Pyridine; 10 mg/kg; iv; Male; F344
[19] = test system: Rat; test: concentration in plasma after dosing; details: dosed: Pyridine, 5 mg/kg, iv, Male, F344
[20] = test system: Rat; test: concentration in plasma after dosing; details: 50 min; dosed: Pyridine; 10 mg/kg; iv; Male; F344
[21] = test system: Rat; test: concentration in plasma after dosing; details: 0.25 h; dosed: Pyridine; 10 mg/kg; iv; Male; F344
[22] = test system: Rat; test: concentration in plasma after dosing; details: 2 min; dosed: alpha-Thujone; 25 mg/kg; oral; Male; Harlan Sprague Dawley
[23] = test system: Rat; test: concentration in brain after dosing; details: 1.5 h; dosed: alpha-Thujone; 25 mg/kg; oral; Male; Harlan Sprague Dawley
[24] = test system: Rat; test: concentration in brain after dosing; details: 2 min; dosed: alpha-Thujone; 50 mg/kg; oral; Male; Harlan Sprague Dawley
[25] = test system: Rat; test: concentration in brain after dosing; details: 3 h; dosed: alpha-Thujone; 25 mg/kg; oral; Female; Harlan Sprague Dawley
[26] = test system: Rat; test: concentration in plasma after dosing; details: 2.5 h; dosed: 76231-76-0; 3.0 mg/kg; iv; Female; F344
[27] = test system: Rat; test: concentration in brain after dosing; details: 1.5 h; dosed: alpha-Thujone; 25 mg/kg; oral; Male; Harlan Sprague Dawley; remark: listed apart in the source
[28] = test system: Rat; test: concentration in brain after dosing; details: 6 h; dosed: alpha-Thujone; 50 mg/kg; oral; Female; Harlan Sprague Dawley
[29] = test system: Rat; test: concentration in brain after dosing; details: 5 min; dosed: alpha-Thujone; 25 mg/kg; oral; Male; Harlan Sprague Dawley
[30] = test system: Rat; test: concentration in brain after dosing; details: 3 h; dosed: alpha-Thujone; 50 mg/kg; oral; Female; Harlan Sprague Dawley
[31] = test system: Rat; test: concentration in brain after dosing; details: 2 min; dosed: alpha-Thujone; 50 mg/kg; oral; Female; Harlan Sprague Dawley

O=C(O)COc1ccc(Cl)cc1Cl [2,4-Dichlorophenoxyacetic acid]
concentration in plasma [ng/mL]
Details	0.25 h	0.5 h	1 h	1.5 h	2 h	2.5 min	4 h	5 min	10 min
[1]	4060	1230	1030	–	511	2380	–	9420	–
[2]	70500	36800	80100	14000	20500	–	2580	102000	–
[3]	6170	–	492	–	1870	146	–	4920	1970

Details	concentration in plasma [ng/mL]
[4]	1730

O=C(c1ccccc1)c1ccc(O)cc1O [2,4-Dihydroxybenzophenone]
concentration in plasma [ng/mL]
Details	0.25 h	0.5 h	4 h	10 h
[5]	473	–	68	–
[8]	–	888	–	75.5
[9]	165	–	105	–

Details	concentration in plasma [ng/mL]
[6]	39.7
[7]	232

C=CCc1ccc(OC)c(OC)c1 [Methyleugenol]
[10]
Details	concentration in plasma [ng/mL]
0.25 h	9380
1.5 h	670

O=S(=O)([O-])C(F)(F)C(F)(F)C(F)(F)C(F)(F)C(F)(F)C(F)(F)F.[K+] [Perfluorohexane-1-sulphonic acid – potassium salt]
[11]
Details	concentration in plasma [ng/mL]
1 h	18800
12 h	32300
864 h	6150

Details	concentration in brain [ng/g]	concentration in liver [ng/g]
[12]	1140	–
[13]	–	14300
[14]	–	10900

CCC1(c2ccccc2)C(=O)NCNC1=O [Primidone]
Details	concentration in plasma [ng/mL]
[15]	55800
[16]	52500
[17]	1700

c1ccncc1 [Pyridine]
Details	concentration in plasma [ng/mL]
[18]	4020
[20]	4150
[21]	4510

[19]
Details	concentration in plasma [ng/mL]
0.25 h	3730
6 h	1300

CC(C)[C@]12CC(=O)[C@H](C)[C@H]1C2 [alpha-Thujone]
Details	concentration in brain [ng/g]	concentration in plasma [ng/mL]
[22]	–	17.8
[23]	359	–
[24]	385	–
[25]	556	–
[26]	–	2.88
[27]	525	–
[28]	200	–
[29]	1220	–
[30]	416	–
[31]	87.7	–
